Consider four compounds from paper PMC12977181 (Journal of natural products, 2025).

Entries after “also recorded” stand apart in the source; their conditions may differ. Like-named read-outs stand apart in the source and are kept apart here.

Data set [1] has as its system mice with neuropathic pain. The note with it: through σ2R/TMEM97; cited from earlier work.
Data set [2] has as its system p-eIF2α. The data set can be described thus: Immunocytochemistry of p-eIF2α in primary mouse DRGs. The note with it: approximately 16 h, vs vehicle (0.01% DMSO). The format is cell-based. In a few lines: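 Primary mouse DRG neurons were cultured overnight in Neurobasal A, then exposed for ~16 h to test compounds (30–1000 nM) or 0.01% DMSO. Cells were formalin-fixed, blocked in 10% goat serum with 0.1% Triton X-100, and immunostained for p-eIF2α (Alexa 555) and peripherin (Alexa 488) with DAPI. p-eIF2α was quantified as mean gray intensity in peripherin-positive neurons. One-way ANOVA with Tukey's test; mean ± SEM.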

The subject of data set [3] is HEK293 cells. The note with it: cited from earlier work.
Data set [4] deals with breast cancer cell lines. To be noted: cited from earlier work.
Data set [5] has as its system HEK293 cells. As to the kind of experiment: Cytotoxicity in HEK293 cells, resazurin reduction assay. To be noted: 24 h; for cell death at 30 μM: resazurin (Figure 7A); for LD50: 0.03-30 μM, logarithmic nonlinear regression curve (Figure 7B). The format is cell-based. (Alamar Blue is a resazurin reagent that responds to reducing activity.)
Data set [6] has as its system hiPSC-derived nociceptors. The data set can be described thus: Multiwell microelectrode array. In kind it is cell-based, human.
The test system of data set [7] is primary mouse DRG neurons. As to the kind of experiment: Functional calcium imaging in primary mouse DRG neurons. The format is cell-based. To be noted: 10 μM Ver E. The method, boiled down:
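DRGs from an 18-week-old male Nestin-Cre × Cre-dependent GCaMP6f mouse were digested with papain (15 IU/mL) plus collagenase (2.25 mg/mL) at 37 °C for 20 min and plated at 450,000–500,000 cells/mL in Neurobasal A. Imaging ran 24 h later with FITC optics. Maximum fluorescence was taken during direct 10 μM exposure and during SOCE, against 0.1% DMSO vehicle. Unpaired two-tailed t tests; SEM; n = cells.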

For `OCCCN1CCC2CC1c1cc(-c3ccc(C(F)(F)F)cc3)ccc12` (stereo not shown) [FEM-1689, reference compound], the “analgesic effect, in words” value in data set [1] is recorded as “drives analgesic responses”. Further, the “p-eIF2α expression (mean gray intensity), in words” value in data set [2] (FEM-1689 30 nM) was “marked reduction”.
Consider veraguamide C, for which the “cytotoxicity, in words” value in data set [3] was “nontoxic”; in data set [4], “mild cytotoxicity”.
Consider `C[C@@H]1CC[C@@]2(OC1)O[C@H]1[C@@H](O)[C@H]3[C@@H]4CC[C@H]5C[C@@H](O[C@@H]6O[C@H](CO)[C@H](O[C@@H]7O[C@H](CO)[C@@H](O)[C@H](O[C@@H]8OC[C@@H](O)[C@H](O)[C@H]8O)[C@H]7O[C@@H]7O[C@H](CO)[C@H](O)[C@H](O[C@@H]8O[C@H](CO)[C@@H](O)[C@H](O)[C@H]8O)[C@H]7O)[C@H](O)[C@H]6O)[C@H](O)C[C@]5(C)[C@H]4CC[C@]3(C)[C@H]1[C@@H]2C` [digitonin, reference compound], for which the “cell death at 30 μM” value in data set [5] stood at 100%. For the same compound, the LD50 in data set [5] (resazurin) came to 9.68 µM.
As for `C#CCCC[C@H]1OC(=O)[C@H](C(C)C)N(C)C(=O)[C@@H]2CCCN2C(=O)[C@H]([C@@H](C)CC)OC(=O)[C@H]([C@@H](C)CC)N(C)C(=O)[C@H]([C@@H](C)CC)NC(=O)[C@H]1C` [Ver E, veraguamide E], the “neuronal activity at 24 h, in words” value in data set [6] (30 μM, 37 °C, 24-h time point) is on record as “returning to baseline”. The “effect on activity at 42 °C (heat ramp 37 to 42 °C), in words” value in data set [6] (42 °C, Ver E vs vehicle (DMSO)) was “no significant effect; also recorded: nonsignificant decrease”. Further, the “p-eIF2α levels (mean gray intensity), in words” value in data set [2] (Ver E 100 nM) and in data set [2] (Ver E 1000 nM) was “No observable differences” throughout. The “Maximum fluorescence during the SOCE response (mean)” value in data set [7] (0.1% DMSO, max ΔF/F0, after reintroduction of extracellular Ca2+, vehicle mean = 2.126, no significant difference) was 1.929. Also, the “DRG excitability during coapplication with thapsigargin, in words” value in data set [7] (compared to thapsigargin alone, P < 0.01) was “significantly increased DRG excitability”. Also, the “SOCE response, in words” value in data set [7] (upon reintroduction of extracellular Ca2+) is recorded as “no significant change”. For the same compound, the “cytotoxicity, in words” value in data set [5] (0.03 μM to 30 μM, resazurin) is “no evidence of cytotoxicity”. Moreover, in data set [5], the “cell death at 30 μM” value is recorded as “no cytotoxicity”. In data set [5] (resazurin), the LD50 result is listed as “no detectable LD50”.
